# Assay results taken from ChEMBL document CHEMBL4138300 (ACS Med Chem Lett, 2018).
# Experiments:
# [1] = Mean residence time (0 to infinity) in Sprague-Dawley rat at 5 mg/kg administered via oral gavage; type: ADME, organism-based; details: in vivo
# Method in brief: (§1)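 Single oral dose given as a CMC-Na suspension: rats 5 mg/kg, mice 10 mg/kg. Oral bioavailability was set against the matching iv arm (rats 0.5 mg/kg, mice 1.0 mg/kg).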
# [2] = Apparent volume of distribution during terminal phase in Sprague-Dawley rat at 5 mg/kg administered via oral gavage; type: ADME, organism-based; details: in vivo, read-out: Vz/F; method in brief: as §1
# [3] = Half life in rat liver microsomes; type: ADME, microsome
# [4] = tested on: Mus musculus; test: Apparent volume of distribution during terminal phase in ICR mouse at 1 mg/kg, iv; type: ADME, organism-based; details: in vivo
# Method in brief: (§2)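 Single intravenous dose: rats 0.5 mg/kg, mice 1.0 mg/kg. Plasma exposure and terminal-phase parameters were calculated from the concentration–time profile. These serve as the iv reference for bioavailability.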
# [5] = tested on: Pfeiffer; test: Antitumor activity against human Pfeiffer cells xenografted in athymic nude mouse assessed as tumor growth inhibition at 30 mg/kg, po qd administered for 20 days measured twice per week; type: functional; details: 480 h, read-out: TGI
# Method in brief: (§3)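 Pfeiffer xenografts were grown to about 150-200 mm³ before dosing. The compound was given orally once daily for 20 days at the dose in each line (10, 30 or 100 mg/kg), with a reference EZH2 inhibitor dosed at 100 mg/kg. Tumor growth inhibition was expressed as percent reduction in tumor size.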
# [6] = Protein binding in mouse plasma; type: ADME, cell-free; details: read-out: PPB (converted)
# [7] = Protein binding in human plasma; type: ADME, cell-free; details: read-out: PPB (converted)
# [8] = Apparent clearance during terminal phase in Sprague-Dawley rat at 5 mg/kg administered via oral gavage; type: ADME, organism-based; details: in vivo, read-out: CLz/F; method in brief: as §1
# [9] = Cmax in ICR mouse at 10 mg/kg administered via oral gavage; type: ADME, organism-based; design: dose 10 mg/kg, route oral; details: in vivo; method in brief: as §1
# [10] = tested on: Pfeiffer; test: Cytotoxicity against human Pfeiffer cells assessed as decrease in cell viability after 5 days by CellTiter-Glo reagent based luminescence assay; type: functional; details: 120 h
# [11] = AUC (0 to t) in Sprague-Dawley rat at 5 mg/kg administered via oral gavage; type: ADME, organism-based; details: in vivo; method in brief: as §1
# [12] = Mean residence time (0 to infinity) in ICR mouse at 10 mg/kg administered via oral gavage; type: ADME, organism-based; details: in vivo; method in brief: as §1
# [13] = tested on: Pfeiffer; test: Antitumor activity against human Pfeiffer cells xenografted in athymic nude mouse assessed as tumor growth inhibition administered po qd for 20 days measured twice per week; type: functional, organism-based
# Method in brief: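 Pfeiffer xenografts were grown to about 150-200 mm³ before dosing. Compound was given orally once daily for 20 days at 10, 30 or 100 mg/kg. A reference EZH2 inhibitor (100 mg/kg) was run alongside. Tumor size reduction was the efficacy read-out.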
# [14] = Half life in human liver microsomes; type: ADME, microsome
# [15] = Oral bioavailability in ICR mouse at 10 mg/kg administered via gavage; type: ADME, organism-based; details: in vivo; method in brief: as §1
# [16] = tested on: Mus musculus; test: Toxicity in athymic nude mouse xenografted with human Pfeiffer cells assessed as body weight loss at 10 to 100 mg/kg, po qd administered for 20 days measured twice per week; type: organism-based; details: in vivo, 480 h
# [17] = AUC (0 to t) in Sprague-Dawley rat at 0.5 mg/kg, iv; type: ADME, organism-based; details: in vivo; method in brief: as §2
# [18] = molecular target: T1, Histone-lysine N-methyltransferase EZH2 (Homo sapiens, UniProt Q15910); test: Inhibition of EZH2 in human WSU-DLCL2 cells assessed as reduction in H3K27 trimethylation after 3 days by Western blot analysis; type: cell-based
# Target sequence in this assay (Q15910 whole entry): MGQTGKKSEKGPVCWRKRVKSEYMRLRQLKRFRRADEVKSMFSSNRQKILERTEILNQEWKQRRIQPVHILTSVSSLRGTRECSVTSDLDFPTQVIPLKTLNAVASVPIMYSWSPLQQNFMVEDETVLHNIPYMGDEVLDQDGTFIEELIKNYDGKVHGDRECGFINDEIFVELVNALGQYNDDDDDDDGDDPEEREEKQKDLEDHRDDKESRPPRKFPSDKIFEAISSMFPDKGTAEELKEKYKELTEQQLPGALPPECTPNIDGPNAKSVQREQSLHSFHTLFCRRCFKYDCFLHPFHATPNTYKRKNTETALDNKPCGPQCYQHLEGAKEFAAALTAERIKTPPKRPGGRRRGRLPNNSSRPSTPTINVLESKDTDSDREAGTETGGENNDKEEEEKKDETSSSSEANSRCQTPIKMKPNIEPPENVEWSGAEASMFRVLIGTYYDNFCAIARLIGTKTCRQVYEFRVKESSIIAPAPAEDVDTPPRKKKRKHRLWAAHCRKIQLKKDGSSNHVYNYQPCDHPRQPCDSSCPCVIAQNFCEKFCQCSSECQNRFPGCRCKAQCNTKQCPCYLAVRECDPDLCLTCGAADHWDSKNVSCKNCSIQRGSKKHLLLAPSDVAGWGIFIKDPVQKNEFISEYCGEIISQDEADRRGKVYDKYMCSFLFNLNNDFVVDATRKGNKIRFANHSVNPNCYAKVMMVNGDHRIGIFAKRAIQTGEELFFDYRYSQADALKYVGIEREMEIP
# [19] = Apparent clearance during terminal phase in ICR mouse at 10 mg/kg administered via oral gavage; type: ADME, organism-based; details: in vivo, read-out: CLz/F; method in brief: as §1
# [20] = Oral bioavailability in Sprague-Dawley rat at 5 mg/kg administered via gavage; type: ADME, organism-based; details: in vivo; method in brief: as §1
# [21] = molecular target: T1, Histone-lysine N-methyltransferase EZH2; test: Inhibition of EZH2 in human Pfeiffer cells assessed as reduction in H3K27 trimethylation after 3 days by Western blot analysis; type: cell-based
# [22] = Half life in ICR mouse at 10 mg/kg administered via oral gavage; type: ADME, organism-based; details: in vivo; method in brief: as §1
# [23] = tested on: Pfeiffer; test: Antitumor activity against human Pfeiffer cells xenografted in athymic nude mouse assessed as tumor growth inhibition at 100 mg/kg, po qd administered for 20 days measured twice per week; type: functional; details: 480 h, read-out: TGI; method in brief: as §3
# [24] = tested on: Pfeiffer; test: Antitumor activity against human Pfeiffer cells xenografted in athymic nude mouse assessed as tumor growth inhibition at 10 mg/kg, po qd administered for 20 days measured twice per week; type: functional; details: 480 h, read-out: TGI; method in brief: as §3
# [25] = Cmax in Sprague-Dawley rat at 5 mg/kg administered via oral gavage; type: ADME, organism-based; design: dose 5 mg/kg, route oral; details: in vivo; method in brief: as §1
# [26] = Protein binding in rat plasma; type: ADME, cell-free; details: read-out: PPB (converted)
# [27] = Apparent volume of distribution during terminal phase in ICR mouse at 10 mg/kg administered via oral gavage; type: ADME, organism-based; details: in vivo, read-out: Vz/F; method in brief: as §1
# [28] = AUC (0 to t) in ICR mouse at 10 mg/kg administered via oral gavage; type: ADME, organism-based; details: in vivo; method in brief: as §1
# [29] = Mean residence time (0 to infinity) in Sprague-Dawley rat at 0.5 mg/kg, iv; type: ADME, organism-based; details: in vivo; method in brief: as §2
# [30] = AUC (0 to t) in ICR mouse at 1 mg/kg, iv; type: ADME, organism-based; details: in vivo; method in brief: as §2
# [31] = Mean residence time (0 to infinity) in ICR mouse at 1 mg/kg, iv; type: ADME, organism-based; details: in vivo; method in brief: as §2
# [32] = tested on: Rattus norvegicus; test: Apparent volume of distribution during terminal phase in Sprague-Dawley rat at 0.5 mg/kg, iv; type: ADME, organism-based; details: in vivo; method in brief: as §2
# [33] = Half life in Sprague-Dawley rat at 5 mg/kg administered via oral gavage; type: ADME, organism-based; details: in vivo; method in brief: as §1
# [34] = molecular target: EZH2 (Homo sapiens); test: Inhibition of human N-terminal His-tagged EZH2/flag-tagged EED/SUZ12/AEBP2/RBAP48 A677G mutant (2 to end residues) expressed in baculovirus infected Sf9 insect cells using histone H3 (1 to 50 residues)-GGK as substrate after 2 hrs in presence of SAM by fluorescence assay
# [35] = Stability of the compound in rat liver microsomes; type: ADME, microsome
# [36] = Stability of the compound in human liver microsomes; type: ADME, microsome
compound,measurement,setting,value
CCc1c(N(CC)C2CCOCC2)cc2oc(C3CCN(C(C)C)CC3)cc2c1C(=O)NCc1c(C)cc(C)[nH]c1=O,MRT inf,[1],3 h
same,Vd/F,[2],24.1 L/kg
same,half-life,[3],> 0.5 h
same,Vz/F,[4],3.679 L/kg
same,inhibition in vivo at 30 mg/kg,[5],83%
same,fraction unbound,[6],0.073
same,fraction unbound,[7],0.061
same,CL/F,[8],287 mL/min/kg
same,Cmax,[9],257 ng/mL
same,IC50,[10],6 nM
same,AUC(0-t),[11],239 ng·h/mL
same,MRT inf,[12],2.7 h
same,TGI,[13],Dose-dependent effect
same,half-life,[14],> 0.5 h
same,bioavailability,[15],16%
same,Activity,[16],Non-Toxic
same,AUC(0-t),[17],325 ng·h/mL
same,IC50,[18],55 nM
same,CL/F,[19],202 mL/min/kg
same,bioavailability,[20],9%
same,IC50,[21],8 nM
same,inhibition,[21],Dose-dependent effect
same,half-life,[22],1.3 h
same,inhibition in vivo at 100 mg/kg,[23],97%
same,inhibition in vivo at 10 mg/kg,[24],28%
same,Cmax,[25],93 ng/mL
same,fraction unbound,[26],0.06
same,Vd/F,[27],21.9 L/kg
same,AUC(0-t),[28],774 ng·h/mL
same,MRT inf,[29],1 h
same,AUC(0-t),[30],483 ng·h/mL
same,MRT inf,[31],1.3 h
same,Vz/F,[32],2.556 L/kg
same,half-life,[33],1 h
CCN(c1cc2oc(C)cc2c(C(=O)NCc2c(OC)cc(C)[nH]c2=O)c1C)C1CCOCC1,IC50,[34],2.9 nM
same,IC50,[10],14 nM
CCc1c(N(CC)C2CCOCC2)cc2oc(C3CCN(C)CC3)cc2c1C(=O)NCc1c(C)cc(C)[nH]c1=O,half-life,[3],> 1 h
same,IC50,[34],6.1 nM
same,IC50,[10],7 nM
same,half-life,[14],> 1 h
same,AUC(0-t),[28],439 ng·h/mL
CCN(c1cc2oc(C(F)(F)F)cc2c(C(=O)NCc2c(OC)cc(C)[nH]c2=O)c1C)C1CCOCC1,IC50,[34],2.7 nM
same,IC50,[10],17 nM
CCN(c1cc2occc2c(C(=O)NCc2c(OC)cc(C)[nH]c2=O)c1C(F)(F)F)C1CCOCC1,IC50,[34],2000 nM
CCN(c1cc(C(=O)NCc2c(OC)cc(C)[nH]c2=O)c2ccoc2c1)C1CCOCC1,IC50,[34],331 nM
same,IC50,[10],> 5000 nM
CCN(c1cc2oc(F)cc2c(C(=O)NCc2c(OC)cc(C)[nH]c2=O)c1C)C1CCOCC1,IC50,[34],4.1 nM
same,IC50,[10],160 nM
CCc1c(N(CC)C2CCOCC2)cc2oc(CN3CCOCC3)cc2c1C(=O)NCc1c(C)cc(C)[nH]c1=O,Stability,[35],Stable
same,IC50,[34],4.6 nM
same,Stability,[36],Stable
same,IC50,[10],14 nM
CCN(c1cc2sccc2c(C(=O)NCc2c(C)cc(C)[nH]c2=O)c1C)C1CCOCC1,IC50,[34],6 nM
same,IC50,[10],1830 nM
CCN(c1cc2oc(C#N)cc2c(C(=O)NCc2c(OC)cc(C)[nH]c2=O)c1C)C1CCOCC1,IC50,[34],0.8 nM
same,IC50,[10],17 nM
CCN(c1cc2occ(C)c2c(C(=O)NCc2c(OC)cc(C)[nH]c2=O)c1C)C1CCOCC1,IC50,[34],5.9 nM
same,IC50,[10],1300 nM
CCN(c1cc2oc(C3CC3)cc2c(C(=O)NCc2c(OC)cc(C)[nH]c2=O)c1C)C1CCOCC1,IC50,[34],0.5 nM
same,IC50,[10],11 nM
